{"data": "Results collected from several papers", "organism": "Klebsiella pneumoniae", "effect on": "microbial growth"}
{"SMILES": "CCCCCCC#Cc1cncc(-c2nnc(SCc3ccc(Cl)cc3)n2CCCN)c1", "method": "broth dilution", "strain": "DSM30104", "MIC": "32 µg/mL"}
{"SMILES": "CO/N=C(\\C(=O)N[C@@H]1C(=O)N2C(C(=O)O)=C(CSc3nc(=O)c(=O)[nH]n3C)CS[C@H]12)c1csc(N)n1", "method": "broth dilution", "strain": "ATCC700603", "MIC": "> 512 µg/mL"}
{"SMILES": "CN(C)[C@@H]1C(O)=C(C(N)=O)C(=O)[C@@]2(O)C(O)=C3C(=O)c4c(O)cccc4[C@@](C)(O)[C@H]3C[C@@H]12", "method": "broth dilution", "strain": "ATCC27736", "time": "16 h", "MIC": "3.1 µM"}
{"SMILES": "Cc1cc(NS(=O)(=O)c2ccc(N)cc2)no1", "method": "broth dilution", "strain": "ATCC43816", "MIC": "64 µg/mL"}
{"SMILES": "C[C@@H](O)[C@H]1C(=O)N2C(C(=O)O)=C(S[C@@H]3CN[C@H](C(=O)N(C)C)C3)[C@H](C)[C@H]12", "method": "broth dilution", "strain": "ATCC13883", "MIC": "0.125 µg/mL"}
{"SMILES": "CCCCCCCCN=c1ccn(CCCCCCCCCCn2ccc(=NCCCCCCCC)cc2)cc1", "strain": "ATCC4352", "MIC": "0.5 µM"}
{"SMILES": "O=C(O)c1cn(C2CC2)c2cc(N3CCNCC3)c(F)cc2c1=O", "method": "broth dilution", "strain": "ATCC700603", "MIC": "> 512 µg/mL"}
{"SMILES": "CCCCCCC#Cc1cncc(-c2nnc(SCc3cc([N+](=O)[O-])cc([N+](=O)[O-])c3)n2C2CCNCC2)c1", "method": "broth dilution", "strain": "DSM30104", "MIC": "> 64 µg/mL"}
{"SMILES": "C[C@H]1[C@H](NC(=O)/C(=N\\OC(C)(C)C(=O)O)c2csc(N)n2)C(=O)N1S(=O)(=O)O", "method": "broth dilution", "strain": "ATCC43816", "MIC": "< 0.5 µg/mL"}
{"SMILES": "CC[C@H]1OC(=O)[C@H](C)[C@@H](O[C@H]2C[C@@](C)(OC)[C@@H](O)[C@H](C)O2)[C@H](C)[C@@H](O[C@@H]2O[C@H](C)C[C@H](N(C)C)[C@H]2O)[C@](C)(O)C[C@@H](C)CN(C)[C@H](C)[C@@H](O)[C@]1(C)O", "method": "broth dilution", "strain": "ATCC13883", "MIC": "1 µg/mL"}
{"SMILES": "CCCCCCC#Cc1cncc(-c2nnc(SCc3cc([N+](=O)[O-])cc([N+](=O)[O-])c3)n2CCCN)c1", "method": "broth dilution", "strain": "DSM30104", "MIC": "> 64 µg/mL"}
{"SMILES": "Cc1nnc(SCC2=C(C(=O)O)N3C(=O)[C@@H](NC(=O)Cn4cnnn4)[C@H]3SC2)s1", "method": "broth dilution", "strain": "ATCC43816", "MIC": "1 µg/mL"}
{"SMILES": "CCCCCCC#Cc1cncc(-c2nnc(SCc3ccc([N+](=O)[O-])cc3)n2CCCN)c1", "method": "broth dilution", "strain": "DSM30104", "MIC": "> 64 µg/mL"}
{"SMILES": "O=C(N[C@H](CO)[C@H](O)c1ccc([N+](=O)[O-])cc1)C(Cl)Cl", "method": "broth dilution", "strain": "ATCC43816", "MIC": "4 µg/mL"}
{"SMILES": "N[C@@H](Cc1c[nH]c2ccc(Cl)cc12)C(=O)O", "strain": "MGH78578", "time": "18 h", "MIC": "> 200 µM"}
{"SMILES": "CCN1CCN(C(=O)N[C@@H](C(=O)N[C@@H]2C(=O)N3[C@@H]2SC(C)(C)[C@@H]3C(=O)O)c2ccccc2)C(=O)C1=O", "method": "broth dilution", "strain": "ATCC43816", "MIC": "4 µg/mL"}
{"SMILES": "CO/N=C(\\C(=O)N[C@@H]1C(=O)N2C(C(=O)O)=CCS[C@H]12)c1csc(N)n1", "method": "broth dilution", "strain": "ATCC13883", "MIC": "0.125 µg/mL"}
{"SMILES": "C[C@@H](O)[C@H]1C(=O)N2C(C(=O)O)=C(S[C@@H]3CN[C@H](C(=O)N(C)C)C3)[C@H](C)[C@H]12", "method": "broth dilution", "strain": "ATCC43816", "MIC": "< 0.5 µg/mL"}
{"SMILES": "C[C@@H](O)[C@H]1C(=O)N2C(C(=O)O)=C(SCCN=CN)C[C@H]12", "method": "broth dilution", "strain": "ATCC13883", "MIC": "4 µg/mL"}
{"SMILES": "CC1(C)S[C@@H]2[C@H](NC(=O)[C@H](N)c3ccccc3)C(=O)N2[C@H]1C(=O)O", "method": "broth dilution", "strain": "ATCC43816", "MIC": "172 µM"}
{"SMILES": "C[C@@H](O)[C@H]1C(=O)N2C(C(=O)O)=C(S[C@@H]3CN[C@H](C(=O)N(C)C)C3)[C@H](C)[C@H]12", "method": "broth dilution", "strain": "ATCC700603", "MIC": "2 µg/mL"}
